Measurements as given in ChEMBL document CHEMBL1146375, “Synthetic studies on novel benzimidazolopeptides with antimicrobial, cytotoxic and anthelmintic potential” (2007).
In brackets after ≈: the same amount, converted by molar mass.

test system: Bacillus subtilis; test: Antibacterial activity against Bacillus subtilis NCIM 2063 after 18 hrs by disc diffusion method; format: functional; conditions: not given
Procedure, shortened: (§1)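 Modified Kirby-Bauer disc diffusion. Plates inoculated with spore suspension (about 6 × 10⁴ spores mL^-1). Sterile 6 mm paper discs carried test samples at 10 mg mL^-1; ciprofloxacin disc as reference, DMF disc as negative control. Plates held 18 h at 37 °C. Inhibition zone diameters (mm) averaged over triplicate sets.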

| Compound | inhibition zone (IZ) [mm] |
| --- | --- |
| COC(=O)[C@H](C)NC(=O)[C@H](CCCNC(=N)N[N+](=O)[O-])NC(=O)c1cc(-c2nc3cc(C)c(C)cc3[nH]2)ccc1O | 15 |

test system: Staphylococcus aureus; test: Antibacterial activity against Staphylococcus aureus NCIM 2079 after 18 hrs by disc diffusion method; format: functional; conditions: not given; procedure, shortened: as §1

| Compound | inhibition zone (IZ) [mm] |
| --- | --- |
| COC(=O)[C@H](C)NC(=O)[C@H](CCCNC(=N)N[N+](=O)[O-])NC(=O)c1cc(-c2nc3cc(C)c(C)cc3[nH]2)ccc1O | 11 |

test system: Pseudomonas aeruginosa; test: Antibacterial activity against Pseudomonas aeruginosa NCIM 2034 after 18 hrs by disc diffusion method; format: functional; conditions: not given; procedure, shortened: as §1

| Compound | inhibition zone (IZ) [mm] |
| --- | --- |
| COC(=O)[C@H](C)NC(=O)[C@H](CCCNC(=N)N[N+](=O)[O-])NC(=O)c1cc(-c2nc3cc(C)c(C)cc3[nH]2)ccc1O | 22 |

test system: Escherichia coli; test: Antibacterial activity against Escherichia coli NCIM 2065 after 18 hrs by disc diffusion method; format: functional; conditions: not given; procedure, shortened: as §1

| Compound | inhibition zone (IZ) [mm] |
| --- | --- |
| COC(=O)[C@H](C)NC(=O)[C@H](CCCNC(=N)N[N+](=O)[O-])NC(=O)c1cc(-c2nc3cc(C)c(C)cc3[nH]2)ccc1O | 17 |

test system: Candida albicans; test: Antifungal activity against Candida albicans MUCC 29 after 48 hrs by disc diffusion method; format: functional; conditions: not given
Procedure, shortened: (§2)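 Agar well diffusion on plates inoculated with spore suspension in normal saline from cultures on Sabouraud's broth. Wells punched and loaded with test samples or griseofulvin at 10 mg mL^-1, with DMSO as negative control. Incubated 48 h at 37 °C.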

| Compound | inhibition zone (IZ) [mm] |
| --- | --- |
| COC(=O)[C@H](C)NC(=O)[C@H](CCCNC(=N)N[N+](=O)[O-])NC(=O)c1cc(-c2nc3cc(C)c(C)cc3[nH]2)ccc1O | 19 |

test system: Microsporum audouinii; test: Antifungal activity against Microsporum audouinii MUCC 545 after 48 hrs by disc diffusion method; format: functional; conditions: not given; procedure, shortened: as §2

| Compound | inhibition zone (IZ) [mm] |
| --- | --- |
| COC(=O)[C@H](C)NC(=O)[C@H](CCCNC(=N)N[N+](=O)[O-])NC(=O)c1cc(-c2nc3cc(C)c(C)cc3[nH]2)ccc1O | 11 |

test system: Trichophyton benhamiae; test: Antifungal activity against Trichophyton mentagrophytes MUCC 665 after 48 hrs by disc diffusion method; format: functional, Arthroderma benhamiae; conditions: not given; procedure, shortened: as §2

| Compound | inhibition zone (IZ) [mm] |
| --- | --- |
| COC(=O)[C@H](C)NC(=O)[C@H](CCCNC(=N)N[N+](=O)[O-])NC(=O)c1cc(-c2nc3cc(C)c(C)cc3[nH]2)ccc1O | 10 |

test system: Aspergillus niger; test: Antifungal activity against Aspergillus niger MUCC 177 after 48 hrs by disc diffusion method; format: functional; conditions: not given; procedure, shortened: as §2

| Compound | inhibition zone (IZ) [mm] |
| --- | --- |
| COC(=O)[C@H](C)NC(=O)[C@H](CCCNC(=N)N[N+](=O)[O-])NC(=O)c1cc(-c2nc3cc(C)c(C)cc3[nH]2)ccc1O | 18 |

test system: Bacillus subtilis; test: Antibacterial activity against Bacillus subtilis NCIM 2063 after 18 hrs by tube dilution method; format: functional; conditions: NCIM 2063, 18 h
Procedure, shortened: (§3)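 Tube dilution MIC. Stock diluted in sterile broth to seven concentrations from 200 to 3.1 […]. Each tube inoculated with one loopful of test bacterium and incubated 18 h at 37 °C. MIC read from presence or absence of growth.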

| Compound | MIC [mg/L] |
| --- | --- |
| COC(=O)[C@H](C)NC(=O)[C@H](CCCNC(=N)N[N+](=O)[O-])NC(=O)c1cc(-c2nc3cc(C)c(C)cc3[nH]2)ccc1O | 6 (≈ 10.6 µM) |

test system: Staphylococcus aureus; test: Antibacterial activity against Staphylococcus aureus NCIM 2079 after 18 hrs by tube dilution method; format: functional; conditions: NCIM 2079, 18 h; procedure, shortened: as §3

| Compound | MIC [mg/L] |
| --- | --- |
| COC(=O)[C@H](C)NC(=O)[C@H](CCCNC(=N)N[N+](=O)[O-])NC(=O)c1cc(-c2nc3cc(C)c(C)cc3[nH]2)ccc1O | 12.5 (≈ 22 µM) |

test system: Pseudomonas aeruginosa; test: Antibacterial activity against Pseudomonas aeruginosa NCIM 2034 after 18 hrs by tube dilution method; format: functional; conditions: NCIM 2034, 18 h; procedure, shortened: as §3

| Compound | MIC [mg/L] |
| --- | --- |
| COC(=O)[C@H](C)NC(=O)[C@H](CCCNC(=N)N[N+](=O)[O-])NC(=O)c1cc(-c2nc3cc(C)c(C)cc3[nH]2)ccc1O | 6 (≈ 10.6 µM) |

test system: Escherichia coli; test: Antibacterial activity against Escherichia coli NCIM 2065 after 18 hrs by tube dilution method; format: functional; conditions: NCIM 2065, 18 h

| Compound | MIC [mg/L] |
| --- | --- |
| COC(=O)[C@H](C)NC(=O)[C@H](CCCNC(=N)N[N+](=O)[O-])NC(=O)c1cc(-c2nc3cc(C)c(C)cc3[nH]2)ccc1O | 12.5 (≈ 22 µM) |

test system: Candida albicans; test: Antifungal activity against Candida albicans MUCC 29 after 48 hrs by tube dilution method; format: functional; conditions: not given
Procedure, shortened: (§4)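 Tube dilution MIC as for bacteria (seven concentrations, 200–3.1 […]), with DMSO in place of DMF. Tubes inoculated with fungal culture and incubated 48 h at 37 °C. MIC read from presence or absence of growth.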

| Compound | MIC [mg/L] |
| --- | --- |
| COC(=O)[C@H](C)NC(=O)[C@H](CCCNC(=N)N[N+](=O)[O-])NC(=O)c1cc(-c2nc3cc(C)c(C)cc3[nH]2)ccc1O | 12.5 (≈ 22 µM) |

test system: Microsporum audouinii; test: Antifungal activity against Microsporum audouinii MUCC 545 after 48 hrs by tube dilution method; format: functional; conditions: not given; procedure, shortened: as §4

| Compound | MIC [mg/L] |
| --- | --- |
| COC(=O)[C@H](C)NC(=O)[C@H](CCCNC(=N)N[N+](=O)[O-])NC(=O)c1cc(-c2nc3cc(C)c(C)cc3[nH]2)ccc1O | 6 (≈ 10.6 µM) |

test system: Trichophyton benhamiae; test: Antifungal activity against Trichophyton mentagrophytes MUCC 665 after 48 hrs by tube dilution method; format: functional, Arthroderma benhamiae; conditions: not given; procedure, shortened: as §4

| Compound | MIC [mg/L] |
| --- | --- |
| COC(=O)[C@H](C)NC(=O)[C@H](CCCNC(=N)N[N+](=O)[O-])NC(=O)c1cc(-c2nc3cc(C)c(C)cc3[nH]2)ccc1O | 6 (≈ 10.6 µM) |

test system: Eudrilus; test: Anthelmintic activity against Eudrilus sp. assessed as mean paralyzing time; format: functional; conditions: not given
Procedure, shortened: (§5)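 Earthworms exposed to test suspensions at 2 mg mL^-1 (0.2% w/v), made by triturating compound with Tween 80 (0.5%) and distilled water, then mechanically stirred 30 min. Mebendazole suspension prepared alike as reference. Paralysis and death times recorded; death confirmed by no movement in 50 °C water. Means from triplicate sets.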

| Compound | Time [min] |
| --- | --- |
| COC(=O)[C@H](C)NC(=O)[C@H](CCCNC(=N)N[N+](=O)[O-])NC(=O)c1cc(-c2nc3cc(C)c(C)cc3[nH]2)ccc1O | 17.35 |

test system: Eudrilus; test: Anthelmintic activity against Eudrilus sp. assessed as mean death time; format: functional; conditions: not given
Procedure, shortened: (§6)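 Earthworms exposed to test suspensions at 2 mg mL−1, prepared by triturating compound with Tween 80 (0.5%) and distilled water, stirring 30 min, then diluting to 0.2% w/v. Mebendazole suspension was made the same way. Death was confirmed by moving worms into 50 °C warm water and looking for movement. Mean death time (min) taken from triplicate sets.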

| Compound | Time [min] |
| --- | --- |
| COC(=O)[C@H](C)NC(=O)[C@H](CCCNC(=N)N[N+](=O)[O-])NC(=O)c1cc(-c2nc3cc(C)c(C)cc3[nH]2)ccc1O | 28.54 |

test system: not listed separately; test: Anthelmintic activity against Megascoplex konkanensis ICARBC 211 assessed as mean paralyzing time; format: functional; conditions: not given; procedure, shortened: as §5

| Compound | TIME [h] |
| --- | --- |
| COC(=O)[C@H](C)NC(=O)[C@H](CCCNC(=N)N[N+](=O)[O-])NC(=O)c1cc(-c2nc3cc(C)c(C)cc3[nH]2)ccc1O | 0.279 |

test system: not listed separately; test: Anthelmintic activity against Megascoplex konkanensis ICARBC 211 assessed as mean death time; format: functional; conditions: not given; procedure, shortened: as §5

| Compound | TIME [h] |
| --- | --- |
| COC(=O)[C@H](C)NC(=O)[C@H](CCCNC(=N)N[N+](=O)[O-])NC(=O)c1cc(-c2nc3cc(C)c(C)cc3[nH]2)ccc1O | 0.423 |

test system: Pontoscolex corethrurus; test: Anthelmintic activity against Pontoscolex corethrurus ICARBC 408 assessed as mean paralyzing time; format: functional; conditions: not given; procedure, shortened: as §5

| Compound | Time [min] |
| --- | --- |
| COC(=O)[C@H](C)NC(=O)[C@H](CCCNC(=N)N[N+](=O)[O-])NC(=O)c1cc(-c2nc3cc(C)c(C)cc3[nH]2)ccc1O | 20.38 |

test system: Pontoscolex corethrurus; test: Anthelmintic activity against Pontoscolex corethrurus ICARBC 408 assessed as mean death time; format: functional; conditions: not given; procedure, shortened: as §6

| Compound | Time [min] |
| --- | --- |
| COC(=O)[C@H](C)NC(=O)[C@H](CCCNC(=N)N[N+](=O)[O-])NC(=O)c1cc(-c2nc3cc(C)c(C)cc3[nH]2)ccc1O | 32.65 |
